Assay results: ChEMBL document CHEMBL1124281, “A new series of ellipticine derivatives (1-(alkylamino)-9-methoxyellipticine). Synthesis, DNA binding, and biological properties” (J Med Chem, 1988)

Legend:
[1] = test system: NIH3T3; experiment: In vitro cytotoxicity by growth inhibition in NIH3T3 cells; type: functional; details: Mus musculus, read-out: ID50 (the source's name)
Outline: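 NIH-3T3 mouse fibroblasts in DMEM, 5% fetal calf serum, 37 °C, 6% CO2, seeded at 7.5×10^3 cells/cm²; drug added 24 h later and growth followed for three days. Trypsinized cells counted electronically; ID50 taken as 50% growth inhibition vs controls, from regression against log dose.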

[2] = test system: Nucleic Acid; experiment: Apparent binding constant (Kapp) to DNA, by direct fluorimetric titration, at pH 5; 10e-6; type: nucleic-acid assay; details: Bos taurus
Outline: (§1)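 Calf thymus DNA binding by direct fluorescence titration (excitation 310 nm, emission 540 nm) in 10 mM acetate buffer, 100 mM NaCl, pH 5.2, 20 °C. Scatchard plots gave apparent association constant Kapp and apparent binding sites per nucleotide r_app. Drug stocks 5×10^-3 M in 50% DMSO/water, diluted in buffer.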

[3] = test system: Mus musculus; experiment: In vivo antitumor effect, expressed as the highest nonlethal dose (LD0), administered by intraperitoneal route; type: ADME, organism-based; details: ip
[4] = test system: Nucleic Acid; experiment: Maximum number of sites; type: nucleic-acid assay; details: Bos taurus; outline: as §1
[5] = test system: L1210; experiment: In vitro cytotoxicity by growth inhibition in L1210 cells; type: functional; details: Mus musculus, read-out: ID50 (the source's name)
Outline: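 L1210 leukemia suspension cultures in RPMI with fetal calf serum, 37 °C, 6% CO2; 10^4 cells/mL exponential phase exposed in duplicate to drug at final 10^-5–10^-8 M for 48 h. Cells counted electronically, viability by trypan blue exclusion; ID50 (50% growth inhibition vs untreated controls) from regression of % inhibition against log dose.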

[6] = test system: Mus musculus; experiment: In vivo antitumor effect, expressed as the lethal dose (LD100), administered by intraperitoneal route; type: ADME, organism-based; details: ip
[7] = test system: Mus musculus; experiment: Increase in life of span over controls, 10e5 L1210 cells per mouse of 20 g, by ip route LD0/10 ata conc of LD0/5(N); type: functional
Outline: (§2)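 Random DBA/2 female mice of 20 g were inoculated ip with 10^5 L1210 leukemia cells. A single ip dose in 200 μL water was given 24 h later, at LD0/10, LD0/5 or LD0/2, with 10 mice per dose and 20 controls. Deaths were counted daily at the same hour. ILS was taken from treated versus control median survival time, and cured mice were counted.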

[8] = test system: Mus musculus; experiment: Increase in life of span over controls, 10e5 L1210 cells per mouse of 20 g, by ip route LD0/10 ata conc of LD0/10(N); type: functional; set-up: unit not given here; outline: as §2
[9] = test system: Mus musculus; experiment: Increase in life of span over controls, 10e5 L1210 cells per mouse of 20 g, by ip route LD0/10 ata conc of LD0/2(N); type: functional; outline: as §2
[10] = test system: Mus musculus; experiment: Increase in life of span over controls, 10e5 L1210 cells per mouse of 20 g, by ip route LD0/10 at a conc of LD0/5(N); type: functional; outline: as §2
[11] = test system: Mus musculus; experiment: Increase in life of span over controls, 10e5 L1210 cells per mouse of 20 g, by ip route LD0/10 at a conc of LD0/2(N); type: functional; outline: as §2

SMILES | IC50 [1] | K app [2] | LD0 [3] | rapp [4] | IC50 [5] | LD100 [6] | ILS [7] | ILS [8] | ILS [9] | ILS [10] | ILS [11]
COc1ccc2[nH]c3c(C)c4ccnc(NCC(C)C)c4c(C)c3c2c1 | 300 nM | 2.35e+06 M⁻¹ | > 200 mg/kg | 0.17 | 90 nM | – | – | – | – | – | –
CCCNc1nccc2c(C)c3[nH]c4ccc(OC)cc4c3c(C)c12 | 300 nM | 2e+06 M⁻¹ | 100 mg/kg | 0.2 | 100 nM | 200 mg/kg | 2 | 0 | – | – | –
COc1ccc2[nH]c3c(C)c4ccnc(N)c4c(C)c3c2c1 | – | 1e+06 M⁻¹ | 60 mg/kg | 0.2 | 100 nM | 70 mg/kg | 39 | 21 | 93 | – | –
COc1ccc2[nH]c3c(C)c4ccnc(NCCC(C)C)c4c(C)c3c2c1 | 500 nM | 3.75e+06 M⁻¹ | 300 mg/kg | 0.2 | 800 nM | 350 mg/kg | 5 | 10 | – | – | –
CCNc1nccc2c(C)c3[nH]c4ccc(OC)cc4c3c(C)c12 | 300 nM | 2.15e+06 M⁻¹ | 70 mg/kg | 0.2 | 50 nM | 90 mg/kg | – | 2 | – | 13 | 42
